The source made the active and inactive calls. The calls are words filed in the database; no cut-off is given here.
Legend:
[1] = test system: A2780cisR; assay: Antiproliferative activity against human A2780cisR cells assessed as reduction in cell viability incubated for 72 hrs by MTT assay; type: functional, cell-based
Summary of the method: (§1)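 Cells seeded overnight in 96-well plates, then exposed to increasing concentrations (compound dissolved in DMSO, diluted in medium) for the stated time. MTT (5 mg/ml in PBS) added for 15 min, formazan dissolved in DMSO, absorbance read at 544 nm minus 690 nm background. IC50 = concentration giving 50% signal decrease. At least three independent experiments in triplicate.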

[2] = test system: MDA-MB-231; assay: Antiproliferative activity against human MDA-MB-231 cells assessed as reduction in cell viability incubated for 72 hrs by MTT assay; type: functional, cell-based; conditions: MDA-MB-231, 72 h; summary of the method: as §1
[3] = test system: KYSE-510; assay: Antiproliferative activity against human cisplatin resistant KYSE-510 cells assessed as reduction in cell viability incubated for 72 hrs by MTT assay; type: functional, cell-based; conditions: KYSE-510, 72 h; summary of the method: as §1
[4] = test system: J82; assay: Antiproliferative activity against human cisplatin resistant J82 cells assessed as reduction in cell viability incubated for 72 hrs by MTT assay; type: functional, cell-based; conditions: J82, 72 h; summary of the method: as §1
[5] = test system: CAL-27; assay: Potency index, ratio of cisplatin IC50 to compound IC50 for antiproliferative activity in human CAL27 cells assessed as reduction in cell viability incubated for 72 hrs by MTT assay; type: functional
Summary of the method: (§2)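 Cells seeded in 96-well plates overnight, exposed 72 h to increasing concentrations. MTT (5 mg/ml) added for 15 min, formazan dissolved in DMSO, absorbance read at 544 nm with 690 nm background subtracted. IC50 is the concentration reducing signal by 50%. Three independent experiments in triplicate. CisR sublines made by weekly intermittent cisplatin exposure for 24–30 weeks.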

[6] = test system: KYSE-510; assay: Potency index, ratio of cisplatin IC50 to compound IC50 for antiproliferative activity in human KYSE-510 cells assessed as reduction in cell viability incubated for 72 hrs by MTT assay; type: functional; summary of the method: as §2
[7] = test system: J82; assay: Potency index, ratio of cisplatin IC50 to compound IC50 for antiproliferative activity in cisplatin resistant human J82 cells assessed as reduction in cell viability incubated for 72 hrs by MTT assay; type: functional; summary of the method: as §2
[8] = test system: K562; assay: Potency index, ratio of cisplatin IC50 to compound IC50 for antiproliferative activity in human K562 cells assessed as reduction in cell viability incubated for 72 hrs by MTT assay; type: functional; summary of the method: as §2
[9] = test system: A2780; assay: Ratio of IC50 for antiproliferative activity in human A2780 cells assessed as reduction in cell viability incubated for 24 hrs by MTT assay to IC50 for antiproliferative activity in human A2780 cells assessed as reduction in cell viability incubated for 72 hrs by MTT assay; type: functional
Summary of the method: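 MTT assay as for the viability IC50s (overnight seeding, MTT 15 min, DMSO solubilisation, 544/690 nm), with PXA incubation for 24 h versus 72 h. IC50 is the concentration giving a 50% signal decrease. At least three independent experiments.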

[10] = test system: A2780; assay: Cell cycle arrest in human A2780 cells assessed as accumulation at G1 phase incubated for 24 hrs by propidium iodide staining based flow cytometry; type: functional
Summary of the method: (§3)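 After 24 h exposure, cells washed in ice-cold PBS. About 2 million cells fixed in cold 70% ethanol at −20 °C for at least 24 h. Stained with 0.1% Triton X-100, 200 µg/ml RNase A and 20 µg/ml propidium iodide in PBS, 15 min at 37 °C in the dark. DNA content read by flow cytometry with doublet discrimination. Medium as untreated control, paclitaxel as G2/M control. Three independent experiments.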

[11] = test system: A2780cisR; assay: Cell cycle arrest in human A2780cisR cells assessed as accumulation at G1 phase at 5 uM incubated for 24 hrs by propidium iodide staining based flow cytometry (reference value: 68.7%); type: functional; summary of the method: as §3
[12] = test system: A2780cisR; assay: Induction of apoptosis in human A2780cisR cells assessed as depolarization of mitochondrial membrane potential incubated for 1 hr by TMRE staining based flow cytometry; type: functional, cell-based
Summary of the method: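 Cells seeded overnight; complete medium swapped for FBS-free medium just before treatment to avoid TMRE ester cleavage. Exposure to PXA for 1 h, 2 h or 24 h. TMRE staining 20 min, cells collected by trypsinisation, ΔΨm read by flow cytometry. Medium served as negative control, 20 µM CCCP as positive control. Mean ± SEM reported.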

[13] = test system: A2780; assay: Induction of apoptosis in human A2780 cells assessed as increase in intracellular calcium level at 10 to 30 uM incubated for 30 mins in presence of 1 mM extracellular calcium by fluorimetry; type: functional, cell-based
Summary of the method: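 Cells seeded in 96-well plates overnight, washed twice with Krebs-HEPES buffer, loaded 1 h at 37 °C in the dark with Oregon Green BAPTA-1 AM (final 3 µM) and Pluronic F-127. Buffer replaced, PXA added, fluorescence at 544 nm recorded for 30 min, with or without 1 mM extracellular Ca2+. Three experiments, mean ± SEM.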

[14] = test system: A2780cisR; assay: Induction of apoptosis in human A2780cisR cells assessed as increase in activation of caspase 3/7 at 10 uM incubated for 24 hrs by hoechst 33342 staining based fluorescence microscopy (reference value: 0.8%); type: functional
[15] = test system: A2780; assay: Induction of apoptosis in human A2780 cells assessed as decrease in claspin expression at 5 uM incubated for 24 hrs by proteome profiler analysis; type: functional, cell-based
Summary of the method: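 A2780 cells treated 24 h with 5 µM, then apoptosis-related proteins read on an antibody array (Proteome Profiler human apoptosis array) per kit instructions.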

[16] = test system: A2780cisR; assay: Induction of apoptosis in human A2780cisR cells assessed as decrease in claspin expression at 5 uM incubated for 24 hrs by proteome profiler analysis; type: functional, cell-based
Summary of the method: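 A2780 and A2780CisR cells treated 24 h with 5 µM PXA; apoptosis-related proteins profiled with a human apoptosis antibody array following kit instructions.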

[17] = test system: A2780cisR; assay: Induction of apoptosis in human A2780cisR cells assessed as plasma membrane damage at 1 to 10 uM incubated for 24 hrs by propidium iodide staining based flow cytometry; type: functional, cell-based
Summary of the method: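 Cells exposed to PXA for 24 h, trypsinised, pelleted at 4 °C, stained with 100 µg/ml propidium iodide, diluted in sheath fluid and read by flow cytometry. Positive control was 0.2% Triton X-100 (20 min). Three experiments, mean ± SEM.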

[18] = test system: J82; assay: Induction of apoptosis in cisplatin resistant human J82 cells assessed as depolarization of mitochondrial membrane potential incubated for 2 hrs by TMRE staining based flow cytometry; type: functional, cell-based
Summary of the method: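 Cells seeded overnight; medium switched to FBS-free just before treatment to avoid TMRE ester cleavage. Exposure 1 h, 2 h or 24 h, then TMRE staining for 20 min. Cells trypsinized, centrifuged at 4 °C and read by flow cytometry. Medium as negative control, 20 µM CCCP as positive control. […]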

[19] = test system: J82; assay: Induction of apoptosis in human J82 cells assessed as depolarization of mitochondrial membrane potential at 5 to 10 uM incubated for 2 hrs by hoechst 33342 staining based fluorescence microscopy; type: functional
Summary of the method: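 J82 cells treated 2 h with PXA, then labelled 20 min with TMRE plus Hoechst 33342. ΔΨm read by high-content fluorescence imaging. Untreated medium and 20 µM CCCP served as controls.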

For CC(=O)OC[C@]12Oc3c(-c4ccc(O)c5c4O[C@@]4(COC(C)=O)C(=C(O)C[C@@H](C)[C@H]4OC(C)=O)C5=O)ccc(O)c3C(=O)C1=C(O)C[C@@H](C)[C@H]2OC(C)=O [PHOMOXANTHONE A], the IC50 ([1]; read-out: IC50) was 1.37 to 1.38 µM, the IC50 ([1]; read-out: pIC50 (converted)) was 1.38 µM and the IC50 [2] was 3.7 µM. For the same molecule, the IC50 [3] was 0.79 µM, the IC50 [4] was 2.04 µM and the “Ratio IC50” value [5] was 2 - 10. The “Ratio IC50” value [6] was 2 - 10, the “Ratio IC50” value [7] was 4 and the “Ratio IC50” value [8] was 5. The “Ratio IC50” value [9] was 2.5, the Activity [10] was “Dose-dependent effect” and the Activity [11] was 83.3%. The Activity [12] was “Dose-dependent effect”, the IC50 [12] was 1.25 µM and the Activity [13] was “Active”. The Activity [14] was 71%, the Activity [15] was “Active” and the Activity [16] was “Active”. For the same molecule, the Activity [17] was “inactive”, the Activity [18] was “Dose-dependent effect” and the IC50 ([18]; J82, 2 h) was 2.75 µM. For the same molecule, the Activity [19] was 100%.
